This is an account of results in ChEMBL document CHEMBL3822428, “Design, Synthesis, and Biological Evaluation of Potential Prodrugs Related to the Experimental Anticancer Agent Indotecan (LMP400)” (J Med Chem, 2016).

Series [1] in a line: Antiproliferative activity in human […] cells assessed as cell growth inhibition after 48 hrs by SRB assay. Type of series: functional. Put shortly:
(§1)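 NCI-60 screen: cells exposed to compound at 100, 10, 1, 0.1 and 0.01 μM for 48 h, then sulforhodamine B staining. Optical density ratio to control plotted as percent growth versus log10 concentration; GI50 interpolated between points above and below 50% growth.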
On the technique in general: In SRB staining, fixed cells bind dye roughly in proportion to their protein.

In another series the test system is SN12C. As to the kind of experiment: Antiproliferative activity in human SN12C cells assessed as cell growth inhibition after 48 hrs by SRB assay. Type of series: functional. Put shortly:
as §1

In another series the test system is MCF7. The series is described as follows: Antiproliferative activity in human MCF7 cells assessed as cell growth inhibition after 48 hrs by SRB assay. Type of series: functional. The note with it: MCF7, 48 h. The gist of the method: as §1
Series [2] is described as follows: Antiproliferative activity in human HCT116 cells assessed as cell growth inhibition after 48 hrs by SRB assay. Type of series: functional. The note with it: HCT-116, 48 h. Put shortly:
as §1

Series [3] is described as follows: Antiproliferative activity in human UACC62 cells assessed as cell growth inhibition after 48 hrs by SRB assay. Type of series: functional. The note with it: UACC-62, 48 h. Put shortly:
as §1

Series [4] can be described thus: Antiproliferative activity in human SF539 cells assessed as cell growth inhibition after 48 hrs by SRB assay. Type of series: functional. The note with it: SF-539, 48 h. The gist of the method:
as §1

Series [5] deals with T1, DNA topoisomerase 1 (Homo sapiens) (UniProt P11387).
T1 sequence (whole entry): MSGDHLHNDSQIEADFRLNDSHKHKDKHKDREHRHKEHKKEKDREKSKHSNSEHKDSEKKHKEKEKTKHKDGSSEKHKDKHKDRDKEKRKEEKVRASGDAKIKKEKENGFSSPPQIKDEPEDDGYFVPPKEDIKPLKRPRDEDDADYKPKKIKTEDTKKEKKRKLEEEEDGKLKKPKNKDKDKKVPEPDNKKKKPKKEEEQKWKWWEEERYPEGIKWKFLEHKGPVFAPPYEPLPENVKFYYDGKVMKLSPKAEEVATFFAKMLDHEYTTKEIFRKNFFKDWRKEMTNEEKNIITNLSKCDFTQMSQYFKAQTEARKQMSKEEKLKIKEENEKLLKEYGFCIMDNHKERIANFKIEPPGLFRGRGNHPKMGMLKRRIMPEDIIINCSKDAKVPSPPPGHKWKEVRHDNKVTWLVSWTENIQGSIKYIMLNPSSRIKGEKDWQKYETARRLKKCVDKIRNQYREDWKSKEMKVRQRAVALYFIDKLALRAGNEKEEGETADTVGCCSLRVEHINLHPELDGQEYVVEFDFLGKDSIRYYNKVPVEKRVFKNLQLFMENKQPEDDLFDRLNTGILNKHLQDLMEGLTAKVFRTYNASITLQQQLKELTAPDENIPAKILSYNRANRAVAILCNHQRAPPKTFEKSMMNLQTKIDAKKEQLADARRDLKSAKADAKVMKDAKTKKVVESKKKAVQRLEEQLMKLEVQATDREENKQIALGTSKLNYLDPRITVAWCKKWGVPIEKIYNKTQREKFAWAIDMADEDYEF
As to the kind of experiment: Inhibition of human recombinant Top1 expressed in baculovirus using [32P]-3-end labeled 117 bp DNA oligonucleotide as substrate assessed as enzyme mediated DNA cleavage at 0.1 to 100 uM after 20 mins by SDS-PAGE analysis relative to camptothecin. Details: scale not given: the % may be the effect or the level left. Put shortly:
(§2)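 Baculovirus-purified human recombinant Top1 with ~2 nM 117-bp oligonucleotide, 3'-end labeled by Klenow fill-in with [α-32P]dGTP. Stopped with 0.5% SDS and formamide dye; 20% denaturing PAGE, phosphoimager.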

A short description of series [6]: Antiproliferative activity in human DU145 cells assessed as cell growth inhibition after 48 hrs by SRB assay. The note with it: DU-145, 48 h. Type of series: functional. The gist of the method:
as §1

A short description of series [7]: Antiproliferative activity in human HOP62 cells assessed as cell growth inhibition after 48 hrs by SRB assay. It counts as functional. The note with it: HOP-62, 48 h. The gist of the method:
as §1

Series [8] deals with Plasma. As to the kind of experiment: Drug metabolism in rat plasma assessed as compound 9 formation at 5 uM after 15 mins by LC-MS/MS analysis. Type of series: ADME, cell-free. The note with it: 0.25 h. The gist of the method:
(§3)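 Rat plasma at 37 °C with compound at 5 μM, duplicate runs alongside enalapril and warfarin controls. Aliquots taken at 0, 1, 3, 5 and 15 min into three volumes ice-cold methanol with propranolol internal standard, held ≥10 min at -20 °C, centrifuged. Parent quantified by LC-MS/MS in positive ion mode, expressed as % of time-zero concentration.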

Series [9] in a line: Half life in rat plasma at 5 uM by LC-MS/MS analysis. Type of series: ADME, cell-free. The gist of the method:
as §3

Series [10] concerns the target T1, DNA topoisomerase 1 (Homo sapiens). As to the kind of experiment: Inhibition of human recombinant Top1 expressed in baculovirus using [32P]-3-end labeled 117 bp DNA oligonucleotide as substrate assessed as enzyme mediated DNA cleavage after 20 mins by SDS-PAGE analysis relative to camptothecin. Set-up: concentration or dose not given beside the values. The gist of the method:
as §2

Series [11] deals with Plasma. As to the kind of experiment: Drug uptake in rat plasma treated with of 2-Methoxy-6-(3-morpholinopropyl)-5,12-dioxo-6,12-dihydro 5H-[1,3]dioxolo[4,5:5,6]indeno[1,2-c]isoquinolin-3-yl Acetate after 15 mins by LC-MS/MS analysis. Type of series: ADME, cell-free. The note with it: 0.25 h. The gist of the method:
as §3

The nature of series [12]: Drug uptake in RPMI1640 medium treated with2-Methoxy-6-(3-morpholinopropyl)-5,12-dioxo-6,12-dihydro-5H-[1,3]dioxolo[4,5:5,6]indeno[1,2-c]isoquinolin-3-yl Methyl Succinate by at 10 uM after 99 hrs by LC-MS analysis. Type of series: physicochemical. Put shortly: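 Compound (10 μM) incubated in cell-free RPMI 1640 medium at 37 °C for 99 h. Aliquot filtered and analysed by LC-MS, diode-array detection at 280 nm, flow 0.75 mL/min, for conversion to parent phenol.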

Structures are written as SMILES. Active and inactive are the calls of the source. The calls are words filed in the database; no cut-off is given here.

Usually GI50 stands for the concentration that inhibits growth by half. Take `COc1cc2c(=O)n(CCCN3CCOCC3)c3c(c2cc1OC(=O)N(C)C)C(=O)c1cc2c(cc1-3)OCO2`: the GI50 in [1] was determined as 12000 nM; with SN12C, 2400 nM; in the series on MCF7 it was 22 nM; in series [2], 6070 nM; in series [3], 4470 nM; in series [4], 1860 nM. The GI50 in series [6] worked out at 1550 nM; in [7], 1700 nM. For the same compound, the Activity in series [5] was 75%.
The term half-life denotes how long it takes for the measured level to halve. Turning to `COc1cc2c3c(n(CCCN4CCOCC4)c(=O)c2cc1OC(C)=O)-c1cc2c(cc1C3=O)OCO2`, the Drug metabolism result in the series with Plasma [8] is on record as “metabolite_detected”. The GI50 was 269 nM in series [1]; under 10 nM with SN12C; under 10 nM with MCF7; under 10 nM in series [2]; under 10 nM in series [3]; under 10 nM in [4]. The GI50 in [6] and in series [7] was under 10 nM each time. The half-life at 5 µM in series [9] was determined as 54 s. In [10], the outcome was inactive.
`COc1cc2c(=O)n(CCCN3CCOCC3)c3c(c2cc1O)C(=O)c1cc2c(cc1-3)OCO2`: in [1], the GI50 worked out at 871 nM. The Activity in [10] was found to be 50%.
Take `COc1cc2c3c(n(CCCN4CCOCC4)c(=O)c2cc1O)-c1cc2c(cc1C3=O)OCO2`: the GI50 in series [1] is 30 nM; with SN12C, under 10 nM; in the series with MCF7 it was under 10 nM; in [2], 20 nM; in series [3], under 10 nM; in [4], under 10 nM. The values for the GI50 in series [6] and in series [7] were under 10 nM and 10 nM, respectively. Further, the Drug uptake entry (in the series with Plasma [11]; in [12]) was “Active” each time. Also, the Activity in series [10] is 75%.
Consider `COc1cc2c3c(n(CCCN4CCOCC4)c(=O)c2cc1OS(=O)(=O)O)-c1cc2c(cc1C3=O)OCO2`, for which the GI50 stood at 1120 nM in [1]; 355 nM in the series with SN12C; 209 nM in the series with MCF7; 389 nM in series [2]; 263 nM in [3]; 263 nM in series [4]. For the same compound, the results for the 50% growth inhibitory concentration (GI50) in [6] and in series [7] were 417 nM and 389 nM, respectively. In [5], the Activity came to 50%.
In the case of `COc1cc2c(=O)n(CCCN3CCOCC3)c3c(c2cc1OC(=O)c1cccnc1)C(=O)c1cc2c(cc1-3)OCO2`, the GI50 in series [1] was 295 nM; in the series with SN12C, under 10 nM; in the series on MCF7, under 10 nM; in [2], 30 nM; in series [3] it was 22 nM; in [4] it was under 10 nM. The GI50 in [6] was 13 nM; in series [7], 12 nM. Also, the Activity in [5] stood at 75%.
As to `COC(=O)CCC(=O)Oc1cc2c3c(n(CCCN4CCOCC4)c(=O)c2cc1OC)-c1cc2c(cc1C3=O)OCO2`, the GI50 was 66 nM in [1]; under 10 nM with SN12C; under 10 nM in the series with MCF7; 14 nM in [2]; under 10 nM in series [3]; under 10 nM in [4]. Also, the GI50 in [6] and in [7] was under 10 nM throughout. Also, in [10], the Activity stood at 20%.
As to `COc1cc2c3c(n(CCCN4CCOCC4)c(=O)c2cc1OC(=O)N(C)C)-c1cc2c(cc1C3=O)OCO2`, the concentration for 50% growth inhibition (GI50) in [1] is 105 nM; in the series with SN12C it was 25 nM; with MCF7 it was under 10 nM; in series [2], 26 nM; in series [3], 17 nM; in series [4] it was 21 nM. Moreover, the GI50 in [6] and in series [7] was 32 nM throughout. Moreover, the Activity in series [10] worked out at 50%.
`COc1cc2c3c(n(CCCN4CCOCC4)c(=O)c2cc1OC(=O)c1ccccc1)-c1cc2c(cc1C3=O)OCO2`: the GI50 in series [1] was found to be 30900 nM; in the series with SN12C it was 195 nM; with MCF7, 15 nM; in series [2], 5890 nM; in [3], 59 nM; in series [4], 135 nM. Also, the figures for the GI50 in series [6] and in series [7] were 724 nM and 2140 nM, respectively. Besides, in [10], the Activity is 20%.
As for `COc1cc2c(=O)n(CCCN3CCOCC3)c3c(c2cc1OC(C)=O)C(=O)c1cc2c(cc1-3)OCO2`, the GI50 in series [1] was 138 nM; with SN12C it was under 10 nM; in the series on MCF7, under 10 nM; in series [2] it was 29 nM; in series [3], 18 nM; in series [4], under 10 nM. Also, the GI50 in series [6] was under 10 nM; in [7], 18 nM. Moreover, in series [5], the Activity came to 50%.
For the compound `COc1cc2c3c(n(CCCN4CCOCC4)c(=O)c2cc1OC(=O)c1cccnc1)-c1cc2c(cc1C3=O)OCO2`, the GI50 in [1] was 15 nM; in the series with SN12C, under 10 nM; in the series with MCF7, under 10 nM; in [2], under 10 nM; in series [3], under 10 nM; in series [4], under 10 nM. In addition, the GI50 in series [6] and in [7] was under 10 nM in each case. Also, the Activity in series [10] was determined as 20%.
Turning to `COC(=O)CCC(=O)Oc1cc2c(=O)n(CCCN3CCOCC3)c3c(c2cc1OC)C(=O)c1cc2c(cc1-3)OCO2`, the concentration for 50% growth inhibition (GI50) is 37 nM in [1]; under 10 nM in the series on SN12C; under 10 nM with MCF7; 20 nM in series [2]; 18 nM in series [3]; under 10 nM in series [4]. The GI50 in [6] turned out to be 14 nM; in series [7], 16 nM. Besides, the outcome in series [10] was inactive.
`COc1cc2c3c(n(CCCN4CCOCC4)c(=O)c2cc1OC)-c1cc2c(cc1C3=O)OCO2` [INDOTECAN]: the 50% growth inhibitory concentration (GI50) in [1] was 74100 nM; with MCF7, 374 nM; in series [3], 30 nM; in series [4], 40 nM. The Activity in series [10] was 100%.
As for `COc1cc2c(=O)n(CCCN3CCOCC3)c3c(c2cc1OC(=O)c1ccccc1)C(=O)c1cc2c(cc1-3)OCO2`, the GI50 in series [1] turned out to be 4570 nM; in the series with SN12C, 54 nM; in the series with MCF7 it was 33 nM; in series [2], 850 nM; in series [3] it was 96 nM; in series [4] it was 37 nM. Also, the GI50 in [6] worked out at 51 nM; in series [7], 79 nM. Also, the Activity in series [5] is 20%.
